# Measurements: ChEMBL document CHEMBL4118142, “Novel amidrazone derivatives: Design, synthesis and activity evaluation” (Bioorg Med Chem, 2018)
# The source made the active and inactive calls. No cut-off for these calls is given here.
# Legend:
# [1] = target: T1, Acid-sensing ion channel 1 (Rattus norvegicus) (UniProt P55926); assay: (§1) Inhibition of ASIC1a in rat articular chondrocytes assessed as decrease in acid-induced intracellular calcium level at 25 uM pretreated with compound followed by acid medium stimulation in presence of voltage gated calcium channel inhibitor nimodipine after 24 hrs by Fluo-3AM dye based laser scanning confocal microscopy relative to control; format: cell-based
# T1 sequence (whole entry): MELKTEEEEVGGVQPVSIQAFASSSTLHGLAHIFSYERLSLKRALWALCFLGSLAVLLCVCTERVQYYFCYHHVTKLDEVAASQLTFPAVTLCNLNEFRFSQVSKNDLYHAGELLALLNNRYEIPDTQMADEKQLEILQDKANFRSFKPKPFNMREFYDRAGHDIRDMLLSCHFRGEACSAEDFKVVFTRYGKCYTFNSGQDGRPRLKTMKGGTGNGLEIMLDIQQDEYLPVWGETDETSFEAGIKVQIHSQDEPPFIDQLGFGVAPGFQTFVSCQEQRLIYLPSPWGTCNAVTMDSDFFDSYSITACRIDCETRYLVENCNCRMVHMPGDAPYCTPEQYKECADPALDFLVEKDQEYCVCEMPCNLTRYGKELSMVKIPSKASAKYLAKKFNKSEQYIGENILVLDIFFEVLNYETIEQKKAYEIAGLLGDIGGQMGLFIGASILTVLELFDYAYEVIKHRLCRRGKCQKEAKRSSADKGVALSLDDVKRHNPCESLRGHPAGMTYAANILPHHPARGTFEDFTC
# Outline: (§2)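 Primary rat articular chondrocytes (1 × 10^5 cells) were grown 24 h, then loaded with 10 μM Fluo-3-AM plus 0.02% Pluronic F-127 for 30 min at 37 °C and washed. Nimodipine (5 μM) was present in the extracellular fluid. Cells were perfused with D-Hank's containing compound, then with Hank's solution at pH 6.0. Confocal fluorescence (ex 488, em 525 nm) was imaged up to 5 min. Result reported as % inhibition of Ca2+ fluorescence intensity.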
# [2] = Cytotoxicity against rat articular chondrocytes assessed as decrease in cell viability at 3.125 to 25 uM after 24 hrs by MTT assay
# Outline: (§3)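 Primary rat articular chondrocytes were seeded at 5 × 10^3 cells/well and incubated 24 h in DMEM with 10% FBS. They were then exposed to compound for 24 h. MTT (5 mg/mL stock) was added for 4 h at 37 °C, formazan was dissolved in DMSO, and OD was read at 492 nm against a cell-free blank. Run in triplicate, three independent experiments, means ± SE.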
# [3] = target: T1, Acid-sensing ion channel 1 (Rattus norvegicus); assay: Inhibition of acid-induced ASIC1a protein expression in rat articular chondrocytes at 3.125 to 50 uM pretreated for 24 hrs followed by acid medium stimulation at pH 6 for 3 hrs by Western blot analysis; format: cell-based
# Outline: (§4)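 Primary rat articular chondrocytes in DMEM/10% FBS at 37 °C, 5% CO2 were pretreated with compound for 24 h, then stimulated with acidic medium (pH 6.0) for 3 h. Cells kept at pH 7.4 served as control. Cells were PBS-washed and lysed, and ASIC1a was measured by Western blot with β-actin as internal control. Mean ± SD of three independent experiments.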
# [4] = Cytotoxicity against rat articular chondrocytes assessed as decrease in cell viability at 1.563 to 25 uM after 24 hrs by MTT assay; outline: as §3
# [5] = target: T1, Acid-sensing ion channel 1 (Rattus norvegicus); assay: Inhibition of acid-induced ASIC1a protein expression in rat articular chondrocytes at 1.563 to 25 uM pretreated for 24 hrs followed by acid medium stimulation at pH 6 for 3 hrs by Western blot analysis; format: cell-based; outline: as §4
# [6] = target: T2, Acid-sensing ion channel 1 (Rattus norvegicus, UniProt P55926); assay: Inhibition of ASIC1a in rat dorsal root ganglion neurons assessed as reduction in peak current preincubated for 120 secs followed by acid medium stimulation at pH 5.5 for 3 secs by automated patch clamp electrophysiology assay
# T2 sequence (P55926 whole entry): T1 sequence (whole entry)
# [7] = target: T2, Acid-sensing ion channel 1; assay: Inhibition of ASIC1 in Sprague-Dawley rat articular chondrocytes assessed as decrease in acid-induced intracellular calcium level by Fluo-3AM dye based laser scanning confocal microscopy; format: cell-based
# Outline: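 Primary rat articular chondrocytes were seeded at 1 × 10^5 cells and used after 24 h. Cells were loaded with 10 µM Fluo-3-AM plus 0.02% Pluronic F-127 for 30 min at 37 °C, washed, and kept with 5 µM nimodipine in the extracellular fluid. They were perfused with D-Hank's, then compound, then pH 6.0 Hank's. Confocal readout at ex 488/em 525 nm over 5 min gave the fluorescence-intensity inhibition rate.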
# [8] = Cytotoxicity against rat articular chondrocytes assessed as decrease in cell viability at 50 uM after 24 hrs by MTT assay; outline: as §3
# [9] = target: T1, Acid-sensing ion channel 1 (Rattus norvegicus); assay: as §1, with “50” for “25”; format: cell-based; outline: as §2
SMILES,inhibition [1] [%],inhibition [3],Activity [4],inhibition of ASIC1a protein expression (active/not active) [5],also measured
COc1ccc(/C=C/c2ccc3cc(C(=N)NN)ccc3c2)cc1,68.9,Active,,,Activity [2]: Non-Toxic
N=C(NN)c1ccc2cc(/C=C/c3ccc(F)cc3)ccc2c1,,,Non-Toxic,inactive,
N=C(NN)c1ccc2cc(/C=C/c3ccccc3F)ccc2c1,52.1,,Non-Toxic,Active,
N=C(NN)c1ccc2cc(/C=C/c3ccccc3)ccc2c1,33.4,,Non-Toxic,Active,
CC(C)C1c2cc(C3CC3c3ccc4cc(C(=N)N)ccc4c3)ccc2CCN1C (centres undefined),,,,,IC50 [6]: 2 µM
N=C(NN)c1ccc2cc(/C=C/c3cccc(F)c3)ccc2c1,,,Non-Toxic,Active,
N=C(N)NC(=O)c1nc(Cl)c(N)nc1N [AMILORIDE],,,,,IC50 [7]: 30.2 µM
Cc1ccc(/C=C/c2ccc3cc(C(=N)NN)ccc3c2)cc1,,Active,,,Activity [8]: Toxic; inhibition [9]: 63.2%
N=C(NN)c1ccc2cc(/C=C/c3cccc(Cl)c3)ccc2c1,59.5,,Non-Toxic,Active,
N=C(NN)c1ccc2cc(/C=C/c3ccc(Cl)cc3)ccc2c1,,Active,,,inhibition [9]: 20.8%; Activity [2]: Non-Toxic
